Compound activity deposited in PubChem BioAssay by Sanford-Burnham Center for Chemical Genomics.
SENP8 block-1: SENP8 protease inhibitors, primary screen, biochemical, luminescence. Sentrin-specific protease 8 (Homo sapiens), Q96LD8. purified SENP8, Z-RLRGG-aminoluciferin cleavage. inhibition, % at 10 µM. 330,000 tested, 1.2% active; in the data active = inhibition above about 50%
SENP7 inh: SENP7 protease inhibitors, primary screen, biochemical, luminescence, uHTS; inhibition, % at 5 µM; 330,000 tested, 1.5% active; recombinant SENP7, Z-RLRGG-aminoluciferin luminescence, 40 min; Sentrin-specific protease 7 (Homo sapiens), Q9BQF6;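 active = inhibition above about 50% at the single test dose, limit read from the data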;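 note: plate controls were DMSO with enzyme for no effect and no enzyme buffer wells for full effect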
SENP8 block-2: human SENP8 protease inhibitors, primary screen, biochemical, fluorescence, Nedd8 protein substrate, uHTS; Sentrin-specific protease 8 (Homo sapiens), Q96LD8; recombinant SENP8; inhibition, % at 20 µM; 360,000 tested, 0.64% active; in the data active = inhibition mostly above about 40%, no sharp cut-off; inactive = mostly below about 27%
SENP6 inh: SENP6 protease inhibitors, primary screen, biochemical, luminescence, uHTS; Recombinant SENP6 catalytic domain, aminoluciferin luminescence; inhibition, % at 10 µM; 330,000 tested, 1.8% active;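 active = inhibition above about 50% at the single tested dose, limit read from the data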;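 note: plate controls were DMSO wells with enzyme for no effect and DMSO wells lacking enzyme for full effect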
Target sequence (Q9GZR1 628-1112 limits assumed): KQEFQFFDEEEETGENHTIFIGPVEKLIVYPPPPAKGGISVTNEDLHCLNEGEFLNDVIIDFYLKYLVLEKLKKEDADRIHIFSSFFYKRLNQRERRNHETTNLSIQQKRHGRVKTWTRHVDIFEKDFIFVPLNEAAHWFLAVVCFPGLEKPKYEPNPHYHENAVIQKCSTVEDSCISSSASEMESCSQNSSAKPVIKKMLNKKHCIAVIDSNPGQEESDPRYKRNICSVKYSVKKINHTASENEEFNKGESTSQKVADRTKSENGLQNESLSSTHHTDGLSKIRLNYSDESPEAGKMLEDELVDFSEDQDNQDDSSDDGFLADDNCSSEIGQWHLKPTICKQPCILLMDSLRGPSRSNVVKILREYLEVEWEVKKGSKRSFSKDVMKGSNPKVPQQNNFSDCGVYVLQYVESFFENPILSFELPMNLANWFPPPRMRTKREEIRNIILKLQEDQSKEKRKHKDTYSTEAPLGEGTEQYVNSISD
SENP1 FRET inh: human SENP1 catalytic domain inhibitors, primary screen, biochemical, FRET, uHTS | Sentrin-specific protease 1 (Homo sapiens), Q9P0U3 | recombinant SENP1 catalytic domain, CyPet-SUMO1-YPet FRET cleavage | inhibition, % at 10 µM | 360,000 tested, 0.21% active | AID 624204, 2012;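 active = inhibition at least 30% at 10 µM, raw YFP signal under a set limit, fluorescence ratio 0.5 to 1.5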;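 note: 0% = enzyme with DMSO and 100% = no enzyme wells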
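Test system: human SENP1 catalytic domain; medium: Tris pH 8 buffer plus EDTA, NaCl, BME, BSA, NP40, catalase; incubation: 50 min reaction at room temperature; technique: FRET, CFP and YFP emission; controls: no-enzyme low control and enzyme-plus-DMSO high control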
SENP8 confirm: SENP8 protease inhibitors, retest, confirmation, biochemical, luminescence, single concentration; shares compounds with SENP7 inh; Recombinant SENP8, Z-RLRGG-aminoluciferin luminescence, 60 min; inhibition, % at 12.5 µM; 6,200 tested, 40% active;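 active = mean inhibition across replicates above about 50%, limit read from the data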
SENP6 conf: SENP6 protease inhibitors, confirmation, biochemical, luminescence, single concentration. shares compounds with SENP7 inh. recombinant SENP6, Z-RLRGG-aminoluciferin luminescence. inhibition, % at 12.5 µM. 6,200 tested, 58% active
SENP7 confirm: SENP7 protease inhibitors, retest, confirmation, biochemical, luminescence, single concentration; inhibition, % at 12.5 µM; 6,200 tested, 69% active; AID 488917, 2010; shares compounds with SENP7 inh; recombinant SENP7, Z-RLRGG-aminoluciferin luminescence, 40 min
Casp3 SENP sel: caspase-3 protease inhibitors, confirmation, selectivity assay for SENP inhibitor project, biochemical, single concentration; 6,200 tested, 60% active; shares compounds with SENP7 inh; inhibition, % at 12.5 µM; purified caspase-3, Z-DEVD-aminoluciferin luminescence, 60 min;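 active = mean inhibition above about 50%, limit read from the data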;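 note: plate controls were enzyme with DMSO for no effect and wells without caspase-3 for full effect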
SENP luc ctr: interferes with luciferase luminescence in SENP counter-screen. shares compounds with SENP7 inh. Pre-incubated SENP8/Z-RLRGG-aminoluciferin, luciferase luminescence interference. inhibition, % at 12.5 µM. 6,200 tested, 39% active. AID 488919;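 active = mean inhibition above about 50% when retested at one dose, limit read from the data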;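 note: plate controls were DMSO wells with completed reaction for no effect and substrate without enzyme for full effect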
The depositor's hits bear a star; . = not tested or not shown. Compounds with a hit are over-represented: about 2.5% of the library has one in this group of screens.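 Rule for the calls, unless noted: active = mean inhibition above about 50% in the one-dose retest (limit read from the data); inactive = the rest.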

SMILES	SENP8 block-1	SENP7 inh	SENP8 block-2	SENP6 inh	SENP1 FRET inh	SENP8 confirm	SENP6 conf	SENP7 confirm	Casp3 SENP sel	SENP luc ctr
COc1cc(/C=N/NC(=O)c2nonc2C)ccc1O	82.4*	77.4*	15.0	66.9*	1.0	89.2*	89.2*	98.1*	96.6*	89.3*
O=[N+]([O-])c1cccc(-c2nc(-c3ccncc3)no2)c1	-15.4	9.3	24.2	5.6	0.5	.	.	.	.	.
O=C(COc1ccccc1)Nc1c2c(nn1-c1ccccc1)CS(=O)C2 (stereo not given)	1.9	-1.5	5.3	-6.6	1.7	.	.	.	.	.
CCc1ccc(OCc2ccc(C(=O)OC)o2)cc1	41.4	0.1	10.1	39.2	1.2	.	.	.	.	.
COCCCNC(=O)CN(c1cc(Cl)ccc1OC)S(=O)(=O)c1ccc(C)c([N+](=O)[O-])c1	-10.0	-6.1	16.7	72.7*	-0.6	5.9	3.4	-10.1	-5.1	-2.5
O=C(Nc1ccc2ccccc2c1)c1cccc(F)c1	60.3*	73.4*	10.5	46.6	3.0	12.3	58.8*	87.1*	40.8	-1.2
O=c1c2ccccc2nc2n1CCc1c-2[nH]c2ccccc12	48.4	89.3*	-378.0	63.9*	-2.4	33.2	28.9	27.7	25.0	18.6
C=CCOc1ccc(/C=C2\SC(=S)N(N3CCOCC3)C2=O)cc1	5.1	5.5	30.3	14.7	0.2	.	.	.	.	.
COc1ccccc1NC(=O)C1CCN(S(=O)(=O)c2ccc3c(c2)NC(=O)CO3)CC1	5.8	5.0	2.6	-8.0	-0.5	.	.	.	.	.
Oc1ccc(Br)cc1CNc1cccc2cccnc12	79.9*	70.5*	-8.4	78.4*	-11.6	9.4	29.2	6.6	1.5	1.3
Cc1nc(Nc2nc3ccccc3o2)nc2c1CCC2	39.4	71.8*	13.1	76.9*	0.6	32.7	59.5*	85.9*	75.1*	8.2
c1coc(C2=Nc3cccc4cccc(c34)N2)c1	13.6	5.0	35.7	50.0*	0.0	-21.5	-5.7	-9.1	-7.7	-3.2
O=C(c1cc2c(ccc3ccccc32)o1)N1CCCCC1	83.5*	91.5*	7.9	93.5*	2.5	89.6*	89.8*	98.7*	86.3*	89.4*
Oc1ccccc1N1CCN(c2ccc3ccccc3n2)CC1	21.4	17.1	-89.0	43.2	-0.4	.	.	.	.	.
CCC(=O)N(CCC(Cc1ccccc1)c1ccco1)Cc1ccco1 (stereo not given)	-12.9	0.8	-25.0	2.0	-1.5	.	.	.	.	.
Cc1cccc(NC(=O)c2ccc(F)c(S(=O)(=O)NCc3ccco3)c2)c1	38.2	36.2	-4.5	51.9*	-1.0	39.2	32.9	63.3*	43.7	51.0*
CCCCCCCN(c1ccccc1)[C@@H]1C[C@H]2CCCC(=O)N3CC[C@@H](C1)[C@@H]23	.	.	8.9	.	-0.7	.	.	.	.	.
Cc1cc(C(=O)Nc2cccc3ccccc23)oc1C	.	.	-62.3	.	-3.2	.	.	.	.	.
O=C(Nc1cccc([N+](=O)[O-])c1)c1[nH]ncc1Cl	74.2*	81.4*	14.0	81.0*	4.0	66.7*	61.3*	90.9*	77.3*	54.2*
COc1ccc(/C=N/NS(=O)(=O)c2ccc(C)cc2)cc1OC(=O)c1ccccc1	8.7	2.7	10.1	2.3	1.1	.	.	.	.	.
